Calls of active or inactive are those of the source. The rule behind the calls is not given here.
Key:
Rattus norvegicus [1] = assay: Compound was evaluated in tests of stimulus generalization using animals trained to discriminate DOM from saline, and the mean responses per min at dose of 2.5 mg/kg; assay type: functional
How it was run: (§1)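 Male Sprague-Dawley rats (n = 10) trained to discriminate 1.0 mg/kg DOM HCl from saline on a two-lever operant task, VI 15-s food reinforcement. Test doses were given ip in random order, 15 min pre-session, with at least three training sessions between tests. Responding was scored in a 2.5-min extinction session. Rats with fewer than five total responses were counted as disrupted.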

Rattus norvegicus [2] = species: Rattus norvegicus; assay: Compound was tested for the doses at which the animals would be expected to make approximately 50% of their responses on the DOM-appropriate lever; assay type: functional
How it was run: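 DOM-trained rats (1.0 mg/kg DOM HCl vs saline, two-lever, VI 15 s, food) were given ip doses 15 min before a 2.5-min extinction session. Where >80% of responses fell on the DOM lever (generalization), the dose expected to give about 50% DOM-lever responding was calculated from dose–response data and reported with 95% confidence limits.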

Rattus norvegicus [3] = assay: Stimulus generalization studies in TFMPP trained animals and the number of animals responding /number to receive dose of drug was determined at dose of 4.0 mg/kg; 0/3; assay type: functional
[4] = target: Serotonin 2 (5-HT2) receptor (Rattus norvegicus, UniProt P30994+P08909+P14842); assay: Displacement of [3H]ketanserin from 5-hydroxytryptamine 2 receptor of rat cortical membrane homogenates
Rattus norvegicus [5] = assay: Compound was evaluated in tests of stimulus generalization using animals trained to discriminate DOM from saline, and the mean responses per min at dose of 5.0 mg/kg; assay type: functional; how it was run: as §1
Rattus norvegicus [6] = assay: Stimulus generalization studies in TFMPP trained animals and the number of animals responding /number to receive dose of drug was determined at dose of 3 mg/kg; 2/3; assay type: functional
Rattus norvegicus [7] = assay: Compound was evaluated in stimulus generalization studies in DOM trained animals and the number of animals responding /number ot receive dose of drug at dose of 0.6 mg/kg; 3/3; assay type: functional; how it was run: as §1
Rattus norvegicus [8] = assay: Stimulus generalization studies in TFMPP trained animals and the number of animals responding /number to receive dose of drug was determined at dose of 1 mg/kg; 3/3; assay type: functional
How it was run: (§2)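 Male Sprague-Dawley rats (n = 6) trained to discriminate 0.5 mg/kg TFMPP HCl from saline on a two-lever operant task, VI 15-s food reward. Challenge doses were given ip in random order 15 min before a 2.5-min extinction test, with at least three training sessions between tests. Fewer than five total responses was scored as disruption.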

[9] = Displacement of [3H]5-HT from 5-hydroxytryptamine 1 receptor of rat cortical membrane homogenates
Rattus norvegicus [10] = assay: Compound was evaluated in stimulus generalization test using animals trained to discriminate TFMPP from saline, and the drug appropriate responding at dose of 1.0 mg/kg; assay type: functional; how it was run: as §2
Rattus norvegicus [11] = assay: Compound was evaluated in stimulus generalization test using animals trained to discriminate TFMPP from saline, and the drug appropriate responding at dose of 4.0 mg/kg; Not responding; assay type: functional, organism-based; set-up: dose 4 mg/kg; how it was run: as §2
Rattus norvegicus [12] = assay: Compound was evaluated in stimulus generalization studies in DOM trained animals and the number of animals responding /number ot receive dose of drug at dose of 3.5 mg/kg; 4/4; assay type: functional; how it was run: as §1
Rattus norvegicus [13] = assay: Compound was evaluated in stimulus generalization test using animals trained to discriminate TFMPP from saline, and the mean responses per min at dose of 3.5 mg/kg; assay type: functional; how it was run: as §2
Rattus norvegicus [14] = assay: Compound was evaluated in tests of stimulus generalization using animals trained to discriminate DOM from saline, and the drug appropriate responding at dose of 3.5 mg/kg; assay type: functional; how it was run: as §1
Rattus norvegicus [15] = assay: Compound was evaluated in stimulus generalization studies in DOM trained animals and the number of animals responding /number ot receive dose of drug at dose of 2.5 mg/kg; 4/4; assay type: functional; how it was run: as §1
Rattus norvegicus [16] = assay: Stimulus generalization studies in TFMPP trained animals and the number of animals responding /number to receive dose of drug was determined at dose of 3.5 mg/kg; 2/3; assay type: functional
Rattus norvegicus [17] = assay: Compound was evaluated in stimulus generalization test using animals trained to discriminate TFMPP from saline, and the drug appropriate responding at dose of 3.0 mg/kg; assay type: functional; how it was run: as §2
Rattus norvegicus [18] = assay: Compound was evaluated in stimulus generalization test using animals trained to discriminate TFMPP from saline, and the drug appropriate responding at dose of 3.5 mg/kg; assay type: functional; how it was run: as §2
Rattus norvegicus [19] = assay: Compound was evaluated in stimulus generalization test using animals trained to discriminate TFMPP from saline, and the mean responses per min at dose of 1.0 mg/kg; assay type: functional; how it was run: as §2
Rattus norvegicus [20] = assay: Compound was evaluated in stimulus generalization test using animals trained to discriminate TFMPP from saline, and the mean responses per min at dose of 3.0 mg/kg; assay type: functional; how it was run: as §2
Rattus norvegicus [21] = assay: Compound was evaluated in tests of stimulus generalization using animals trained to discriminate DOM from saline, and the drug appropriate responding at dose of 0.6 mg/kg; assay type: functional; how it was run: as §1
Rattus norvegicus [22] = assay: Compound was evaluated in tests of stimulus generalization using animals trained to discriminate DOM from saline, and the mean responses per min at dose of 0.6 mg/kg; assay type: functional; how it was run: as §1
Rattus norvegicus [23] = assay: Compound was evaluated in stimulus generalization studies in DOM trained animals and the number of animals responding /number ot receive dose of drug at dose of 5.0 mg/kg; 3/4; assay type: functional; how it was run: as §1
Rattus norvegicus [24] = assay: Compound was evaluated in tests of stimulus generalization using animals trained to discriminate DOM from saline, and the drug appropriate responding at dose of 5.0 mg/kg; assay type: functional; how it was run: as §1
Rattus norvegicus [25] = assay: Compound was evaluated in tests of stimulus generalization using animals trained to discriminate DOM from saline, and the drug appropriate responding at dose of 2.5 mg/kg; assay type: functional; how it was run: as §1
Rattus norvegicus [26] = assay: Compound was evaluated in tests of stimulus generalization using animals trained to discriminate DOM from saline, and the mean responses per min at dose of 3.5 mg/kg; assay type: functional; how it was run: as §1
Rattus norvegicus [27] = assay: Stimulus generalization studies in TFMPP trained animals and the number of animals responding /number to receive dose of drug was determined at dose of 1.0 mg/kg; 10/10; assay type: functional
Rattus norvegicus [28] = assay: Compound was evaluated in tests of stimulus generalization using animals trained to discriminate DOM from saline, and the drug appropriate responding at dose of 0.5 mg/kg; assay type: functional; how it was run: as §1
Rattus norvegicus [29] = assay: Compound was evaluated in stimulus generalization studies in DOM trained animals and the number of animals responding /number to receive dose of drug at dose of 0.5 mg/kg; 3/3; assay type: functional; how it was run: as §1
Rattus norvegicus [30] = assay: Compound was evaluated in stimulus generalization studies in DOM trained animals and the number of animals responding /number to receive dose of drug at dose of 2.5 mg/kg; 3/6; assay type: functional; how it was run: as §1
Rattus norvegicus [31] = assay: Compound was evaluated in tests of stimulus generalization using animals trained to discriminate DOM from saline, and the drug appropriate responding at dose of 2.2 mg/kg; Not responding; assay type: functional, organism-based; set-up: dose 2.2 mg/kg; how it was run: as §1
Rattus norvegicus [32] = assay: Stimulus generalization studies in TFMPP trained animals and the number of animals responding /number to receive dose of drug was determined at dose of 0.5 mg/kg; 3/3; assay type: functional; how it was run: as §2
Rattus norvegicus [33] = assay: Compound was evaluated in stimulus generalization studies in DOM trained animals and the number of animals responding /number to receive dose of drug at dose of 2.2 mg/kg; 2/5; assay type: functional; how it was run: as §1
Rattus norvegicus [34] = assay: Compound was evaluated in tests of stimulus generalization using animals trained to discriminate DOM from saline, and the drug appropriate responding at dose of 2.0 mg/kg; assay type: functional; how it was run: as §1
Rattus norvegicus [35] = assay: Compound was evaluated in tests of stimulus generalization using animals trained to discriminate DOM from saline, and the drug appropriate responding at dose of 2.7 mg/kg; Not responding; assay type: functional, organism-based; set-up: dose 2.7 mg/kg; how it was run: as §1
Rattus norvegicus [36] = assay: Compound was evaluated in tests of stimulus generalization using animals trained to discriminate DOM from saline, and the mean responses per min at dose of 0.5 mg/kg; assay type: functional; how it was run: as §1
Rattus norvegicus [37] = assay: Compound was evaluated in stimulus generalization test using animals trained to discriminate TFMPP from saline, and the mean responses per min at dose of 0.5 mg/kg; assay type: functional; how it was run: as §2
Rattus norvegicus [38] = assay: Compound was evaluated in stimulus generalization test using animals trained to discriminate TFMPP from saline, and the drug appropriate responding at dose of 2.5 mg/kg; assay type: functional; how it was run: as §2
Rattus norvegicus [39] = assay: Compound was evaluated in tests of stimulus generalization using animals trained to discriminate DOM from saline, and the mean responses per min at dose of 2.0 mg/kg; assay type: functional; how it was run: as §1
Rattus norvegicus [40] = assay: Compound was evaluated in stimulus generalization test using animals trained to discriminate TFMPP from saline, and the drug appropriate responding at dose of 0.5 mg/kg; assay type: functional; how it was run: as §2
Rattus norvegicus [41] = assay: Stimulus generalization studies in TFMPP trained animals and the number of animals responding /number to receive dose of drug was determined at dose of 1 mg/kg; 3/4; assay type: functional; how it was run: as §2
Rattus norvegicus [42] = assay: Compound was evaluated in tests of stimulus generalization using animals trained to discriminate DOM from saline, and the drug appropriate responding at dose of 3.0 mg/kg; Not responding; assay type: functional, organism-based; set-up: dose 3 mg/kg; how it was run: as §1
Rattus norvegicus [43] = assay: Compound was evaluated in stimulus generalization studies in DOM trained animals and the number of animals responding /number to receive dose of drug at dose of 3.0 mg/kg; 1/4; assay type: functional; how it was run: as §1
Rattus norvegicus [44] = assay: Stimulus generalization studies in TFMPP trained animals and the number of animals responding /number to receive dose of drug was determined at dose of 2.5 mg/kg; 5/5; assay type: functional; how it was run: as §2
Rattus norvegicus [45] = assay: Compound was evaluated in stimulus generalization studies in DOM trained animals and the number of animals responding /number ot receive dose of drug at dose of 2.0 mg/kg; 3/4; assay type: functional; how it was run: as §1
Rattus norvegicus [46] = assay: Compound was evaluated in stimulus generalization test using animals trained to discriminate TFMPP from saline, and the mean responses per min at dose of 2.5 mg/kg; assay type: functional; how it was run: as §2
Rattus norvegicus [47] = assay: Compound was evaluated in stimulus generalization studies in DOM trained animals and the number of animals responding /number to receive dose of drug at dose of 2.7 mg/kg; 1/4; assay type: functional; how it was run: as §1

Compound: c1ccc2cc(N3CCNCC3)ccc2c1
- Mean response/min (Rattus norvegicus [1]): 16.8
- ED50 (Rattus norvegicus [2]): 2.9 mg/kg
- Activity (Rattus norvegicus [3]): 0
- Ki [4]: 70 nM
- Mean response/min (Rattus norvegicus [5]): 8.7
- Activity (Rattus norvegicus [6]): 2
- Activity (Rattus norvegicus [7]): 3
- Activity (Rattus norvegicus [8]): 3
- Ki [9]: 265 nM
- Drug responding (Rattus norvegicus [10]): 6%
- Drug responding (Rattus norvegicus [11]): inactive
- Activity (Rattus norvegicus [12]): 4
- Mean response/min (Rattus norvegicus [13]): 7
- Drug responding (Rattus norvegicus [14]): 71%
- Activity (Rattus norvegicus [15]): 4
- Activity (Rattus norvegicus [16]): 2
- Drug responding (Rattus norvegicus [17]): 12%
- Drug responding (Rattus norvegicus [18]): 25%
- Mean response/min (Rattus norvegicus [19]): 20.6
- Mean response/min (Rattus norvegicus [20]): 7
- Drug responding (Rattus norvegicus [21]): 3%
- Mean response/min (Rattus norvegicus [22]): 16.1
- Activity (Rattus norvegicus [23]): 3
- Drug responding (Rattus norvegicus [24]): 88%
- Drug responding (Rattus norvegicus [25]): 33%
- Mean response/min (Rattus norvegicus [26]): 8

Compound: COc1cc(CC(C)N)c(OC)cc1C (centres undefined) [DOM]
- Activity (Rattus norvegicus [27]): 10

Compound: CCCN(CCC)c1ccc2cccc(OC)c2n1
- Ki [4]: 50000 nM
- Ki [9]: 45000 nM

Compound: c1ccc2nc(N3CCCCC3)ccc2c1
- Ki [4]: > 150000 nM
- Ki [9]: > 100000 nM

Compound: c1ccc2c(N3CCNCC3)cccc2c1
- Mean response/min (Rattus norvegicus [1]): 2.6
- Drug responding (Rattus norvegicus [28]): 14%
- Activity (Rattus norvegicus [29]): 3
- Activity (Rattus norvegicus [30]): 3
- ED50 (Rattus norvegicus [2]): 1 mg/kg
- Drug responding (Rattus norvegicus [31]): inactive
- Activity (Rattus norvegicus [32]): 3
- Activity (Rattus norvegicus [33]): 2
- Ki [4]: 18 nM
- Ki [9]: 5 nM
- Drug responding (Rattus norvegicus [34]): 7%
- Drug responding (Rattus norvegicus [10]): 41%
- Drug responding (Rattus norvegicus [35]): inactive
- Mean response/min (Rattus norvegicus [36]): 18
- Mean response/min (Rattus norvegicus [37]): 19.1
- Drug responding (Rattus norvegicus [38]): 96%
- Mean response/min (Rattus norvegicus [39]): 8.8
- Mean response/min (Rattus norvegicus [19]): 17.3
- Drug responding (Rattus norvegicus [25]): 37%
- Drug responding (Rattus norvegicus [40]): 15%
- Activity (Rattus norvegicus [41]): 3
- Drug responding (Rattus norvegicus [42]): inactive
- Activity (Rattus norvegicus [43]): 1
- Activity (Rattus norvegicus [44]): 5
- Activity (Rattus norvegicus [45]): 3
- Mean response/min (Rattus norvegicus [46]): 16.4
- Activity (Rattus norvegicus [47]): 1

Compound: COc1cccc2ccc(N3CCNCC3)nc12
- Ki [4]: 310 nM
- Ki [9]: 415 nM

Compound: Nc1cnc2ccccc2c1
- Ki [4]: > 300000 nM
- Ki [9]: 56000 nM

Compound: COc1cccc2ccc(N3CCN(C)CC3)nc12
- Ki [4]: 1200 nM
- Ki [9]: 1900 nM
